Assay [1] deals with T1, Vitamin K-dependent gamma-carboxylase (Rattus norvegicus) (UniProt O88496).
T1 sequence (whole entry): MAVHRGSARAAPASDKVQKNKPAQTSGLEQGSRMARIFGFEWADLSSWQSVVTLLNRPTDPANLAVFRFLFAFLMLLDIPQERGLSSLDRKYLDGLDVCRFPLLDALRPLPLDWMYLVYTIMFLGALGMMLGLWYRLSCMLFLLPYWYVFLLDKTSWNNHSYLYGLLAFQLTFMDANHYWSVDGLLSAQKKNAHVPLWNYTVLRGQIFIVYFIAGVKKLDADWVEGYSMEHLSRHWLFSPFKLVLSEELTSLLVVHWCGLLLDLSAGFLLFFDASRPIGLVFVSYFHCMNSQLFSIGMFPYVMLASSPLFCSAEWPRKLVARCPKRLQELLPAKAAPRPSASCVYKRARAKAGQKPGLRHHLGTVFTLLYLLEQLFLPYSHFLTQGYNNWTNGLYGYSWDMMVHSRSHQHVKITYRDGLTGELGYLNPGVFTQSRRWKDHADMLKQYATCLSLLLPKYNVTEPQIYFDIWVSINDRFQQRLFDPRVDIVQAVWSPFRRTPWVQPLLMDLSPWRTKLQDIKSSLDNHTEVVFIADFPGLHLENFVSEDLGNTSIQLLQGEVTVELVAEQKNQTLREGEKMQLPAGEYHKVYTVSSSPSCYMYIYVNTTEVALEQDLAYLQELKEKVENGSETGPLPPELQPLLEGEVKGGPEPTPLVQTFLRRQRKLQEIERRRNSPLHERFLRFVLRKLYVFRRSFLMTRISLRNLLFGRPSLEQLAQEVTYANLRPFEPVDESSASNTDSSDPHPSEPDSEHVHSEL
As to the kind of experiment: Vitamin K-dependent gamma-carboxylase activity was assayed in liver microsomes prepared from vitamin K deficient rats incubated at 17 degree Celsius for 60 min (compounds tested the ratio of 5 mM 19 and 0.5 mM 20). The settings on record: Microsome. Put shortly: (§1)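 Liver microsomal carboxylase came from vitamin K deficient rats. Activity was taken as ¹⁴CO₂ incorporation into the Glu-site substrate, in dpm. The analogue was present at 5 mM and/or the Glu-site substrate at 0.5 mM. Incubation ran at 17 °C for 60 min. Values are mean ± SD of four values.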
(Liver microsomes are vesicles of endoplasmic reticulum, rich in cytochrome P450 enzymes.)

The target in assay [2] is T1, Vitamin K-dependent gamma-carboxylase (Rattus norvegicus). Briefly: Vitamin K-dependent gamma-carboxylase activity was assayed in liver microsomes prepared from vitamin K deficient rats incubated at 17 degree Celsius for 30 min (compounds tested the ratio of 2 mM 19 and 1 mM 20). Particulars: Microsome. Put shortly: (§2)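 Rat liver microsomes from vitamin K deficient animals were used, following the Wood and Suttie method. Carboxylation was read as ¹⁴CO₂ incorporation into the Glu-site substrate, in dpm. The cyclopropyl analogue was tested at 2 mM, the Glu-site substrate at 1 mM, each alone or combined. Incubation ran at 17 °C for 30 min. Values are mean ± SD of four values.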

The target is the same in assay [3]. As to the kind of experiment: Vitamin K-dependent gamma-carboxylase activity was assayed in liver microsomes prepared from vitamin K deficient rats incubated at 17 degree Celsius for 60 min. The settings on record: Microsome. Put shortly:
as §1

For assay [4] the target is unchanged. Briefly: Vitamin K-dependent gamma-carboxylase activity was assayed in liver microsomes prepared from vitamin K deficient rats incubated at 17 degree Celsius for 30 min. Particulars: Microsome. Put shortly: as §2
The species entered for assay [5] is Rattus norvegicus. As to the kind of experiment: Epoxide formation after incubation at 17 degree Centigrade for 60 min. The class given is functional. Put shortly: (§3)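 Microsomes came from vitamin K deficient rats dosed with 1 mg phylloquinone (ic) 15 min before killing. Incubation ran at 17 °C for 60 min, with the analogue at 5 mM and/or the Glu-site substrate at 0.5 mM. To extract, 0.5 mL of mix was quenched with 2 volumes of 3:2 2-propanol–hexane, vortexed, held 15 min at 4 °C, and centrifuged. The hexane layer was dried under N₂ and epoxide reported as nmol. Values are mean ± SD of four values.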

The species named for assay [6] is Rattus norvegicus. Briefly: Epoxide formation after incubation at 17 degree Celsius for 60 min (compounds tested the ratio of 5 mM 19 and 0.5 mM 20). The format is functional. Put shortly:
as §3

Assay [7] has as its target T1, Vitamin K-dependent gamma-carboxylase (Rattus norvegicus). As to the kind of experiment: Inhibition of Vitamin K-dependent gamma-carboxylase was determined at a concentration of 5 mM, incubations were at 17 degree Centigrade for 60 minutes.
Assay [8] shares this target. As to the kind of experiment: Inhibition of Vitamin K-dependent gamma-carboxylase was determined at a concentration of 2 mM, incubations were at 17 degree Celsius for 30 minutes. Put shortly:
as §2

Assay [9] is filed under the species Rattus norvegicus. As to the kind of experiment: Epoxide formation was determined at a concentration 0.5 mM of compound along with 5 mM of 1-tert-Butoxycarbonylamino-2-carboxymethyl-cyclopropanecarboxylic acid benzyl ester. The class given is functional. Put shortly: as §3
The species named for assay [10] is Rattus norvegicus. Briefly: Epoxide formation was determined at a concentration of 0.5 mM incubation at 17 degree Celsius for 60 minutes. The format is functional. Put shortly: as §3
Assay [11] has as its target T1, Vitamin K-dependent gamma-carboxylase (Rattus norvegicus). As to the kind of experiment: Inhibition of vitamin K dependent carboxylase was determined at a concentration of 0.5 mM of compound along with 5 mM of 1-tert-Butoxycarbonylamino-2-carboxymethyl-cyclopropanecarboxylic acid benzyl ester. Put shortly: as §1
Assay [12] shares this target. As to the kind of experiment: Inhibition of Vitamin K-dependent gamma-carboxylase was determined at a concentration of 1 mM, incubations were at 17 degree Centigrade for 30 minutes. Put shortly:
as §2

Assay [13] has the same target. As to the kind of experiment: Inhibition of Vitamin K-dependent gamma-carboxylase was determined at a concentration of 0.5 mM, incubations were at 17 degree Celsius for 60 minutes.
The target is the same in assay [14]. Briefly: Inhibition of vitamin K dependent carboxylase was determined at a concentration of 1 mM of compound along with 2 mM of 1-tert-Butoxycarbonylamino-2-carboxymethyl-cyclopropanecarboxylic acid benzyl ester. Put shortly: as §2
Assay [15] is filed under the species Rattus norvegicus. Briefly: Compound was evaluated for the epoxide formation at 5 mM incubations were at 17 degree Celsius for 60 minutes. The class given is functional. In outline: as §3

As for `CC(C)(C)OC(=O)NC(CCC(=O)O)C(=O)OCc1ccccc1.CC(C)(C)OC(=O)NC1(C(=O)OCc2ccccc2)CC1CC(=O)O` (stereo not given) [listing 1 of 2 here], the Carboxylase activity was 12200 dpm in [1] and 5770 dpm in [2].

In the case of `CC(C)(C)OC(=O)NC(CCC(=O)O)C(=O)OCc1ccccc1` (stereo not given), the Carboxylase activity in [3] came to 12600 dpm; in assay [4], 5800 dpm. Further, the Epoxide formation in the assay listed under Rattus norvegicus [5] is 7.1 nmol.

Take `CC(C)(C)OC(=O)NC(CCC(=O)O)C(=O)OCc1ccccc1.CC(C)(C)OC(=O)NC1(C(=O)OCc2ccccc2)CC1CC(=O)O` (stereo not given) [listing 2 of 2 here]: the Epoxide formation in the assay filed under Rattus norvegicus [6] was 6.7 nmol.

`CC(C)(C)OC(=O)NC1(C(=O)OCc2ccccc2)CC1CC(=O)O` (stereo not given) [listing 1 of 2 here]: the Carboxylase activity was determined as 690 dpm in assay [7] and 300 dpm in [8].

For the molecule `CC(C)(C)OC(=O)N[C@H](CCC(=O)O)C(=O)OCc1ccccc1`, the Epoxide formation in the assay listed under Rattus norvegicus [9] is 6.7 nmol; in the assay listed under Rattus norvegicus [10], 7.1 nmol. The Carboxylase activity in assay [11] amounted to 12200 dpm; in [12], 5800 dpm; in assay [13] it was 12600 dpm; in [14], 5770 dpm.

In the assay listed under Rattus norvegicus [15], `CC(C)(C)OC(=O)NC1(C(=O)OCc2ccccc2)CC1CC(=O)O` (stereo not given) [listing 2 of 2 here] registered an Epoxide formation of 5.1 nmol.

The values above are taken from ChEMBL document CHEMBL1125154, “An approach to trapping gamma-glutamyl radical intermediates proposed for vitamin K dependent carboxylase: alpha,beta-methyleneglutamic acid” (1990).
